How the values were obtained:
[1] = Displacement of [3H]gabapentin from alpha2-delta calcium channel in pig brain; parameters: species or system Sus scrofa
In short: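 Competition binding of [3H]gabapentin to partially purified pig forebrain membranes. IC50, in nM, is the concentration giving half-maximal inhibition of specific [3H]gabapentin binding.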

[2] = Dissociation constant, pKa of the compound; assay type: physicochemical

SMILES | IC50 [1] | pKa [2]
NCC1(Cc2n[nH]c(=O)o2)CCCCC1 | > 10000 nM | 7.18
NCC1(Cc2nnn[nH]2)CCCCC1 | 100 nM | –
Cn1nnnc1CC1(CN)CCCCC1 | > 10000 nM | –
NCC1(Cc2nnn[nH]2)CCCCCC1 | 100 nM | –
CC(C)CC(CN)c1nnn[nH]1 (stereo not given) | 170 nM | 3.74
NCC1(Cc2noc(=O)[nH]2)CCCCC1 | – | 5.24
NCC1(CC(=O)O)CCCCC1 [GABAPENTIN] | 87 nM | 4.1
